Experimental data published in ChEMBL document CHEMBL3994577, “New amphiphilic neamine conjugates bearing a metal binding motif active against MDR E. aerogenes Gram-negative bacteria” (2017).
Values after ≈ are worked out from the molar mass of the structure shown. Active and inactive are the calls of the source. The rule behind the calls is not given here. Bridge positions count the residues as written; N and C are the ends. Square brackets hold non-standard residues; d marks the D form. Peptide text beside a SMILES is read from it. * marks the point of attachment. βNA = c1ccc2cc(N*)ccc2c1; Dab = NCC[C@H](N)C(=O)O

Columns and labels:
Klebsiella aerogenes [1] = experiment: Induction of membrane permeability in multidrug resistant Enterobacter aerogenes EA289 over-expressing AcrAB-TolC assessed as nitrocefin hydrolysis at 32 uM after 50 mins in presence of CCCP relative to control; assay type: functional; design: scale not given: the % may be the effect or the level left
How it was run: (§1)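 EA289 grown to exponential phase (OD600 0.5), washed in PPB (K₂HPO₄ 20 mM, MgCl₂ 1 mM, pH 7), adjusted to OD 0.375. Cells mixed with two-fold dilutions of compound (final 2–64 µM) plus CCCP 3.3 µM at 37°C. Nitrocefin added at t=0; OD490 followed for 1 h. Duplicate or triplicate.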

Klebsiella aerogenes [2] = experiment: Antibacterial activity against Enterobacter aerogenes EA298 TolC deficient after 18 hrs in presence of polymyxin B nonapeptide by broth dilution method; settings: EA298, 18 h
Klebsiella aerogenes [3] = experiment: Antibacterial activity against multidrug resistant Enterobacter aerogenes EA289 over-expressing AcrAB-TolC after 18 hrs by broth dilution method; assay type: functional; settings: EA289, 18 h
How it was run: (§2)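 Broth microdilution in MH broth. Inoculum 2x10⁵ cfu per well, with two-fold serial dilutions of compound from DMSO stocks (final DMSO ≤0.5%). MIC is the lowest concentration with no visible growth after 18 h at 37°C. Values are means of at least three independent experiments, in µM. Strains grown at 37°C; EA298 kept with kanamycin 50 µg.mL^-1.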

Klebsiella aerogenes [4] = experiment: Induction of membrane permeability in multidrug resistant Enterobacter aerogenes EA289 over-expressing AcrAB-TolC assessed as increase in nitrocefin hydrolysis measured for 1 hr in presence of CCCP; assay type: functional; how it was run: as §1
Escherichia coli [5] = experiment: Antibacterial activity against wild type Escherichia coli AG100 after 18 hrs in presence of polymyxin B nonapeptide by broth dilution method; assay type: functional; settings: AG100, 18 h
Klebsiella aerogenes [6] = experiment: Decrease in 1,2'-DiNaphtylAmine efflux in multidrug resistant Enterobacter aerogenes EA289 over-expressing AcrAB-TolC at 8 to 16 uM after 18 hrs measured every 4 sec for 6 mins in presence of glucose by fluorescence assay; assay type: functional
How it was run: (§3)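 EA289 grown 24 h at 37°C, washed and resuspended in PPB at OD600 0.25. Cells loaded with 1,2'-DNA 32 µM plus CCCP 5 µM for 18 h at 37°C in the dark, washed, then mixed with compound (final 0.5–128 µM) at 37°C. Fluorescence (ex 370/em 420 nm) read every 4 s for 6 min. Glucose added at cycle 20 (~100 s) to start efflux.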

Escherichia coli [7] = experiment: Antibacterial activity against AcrAB deficient Escherichia coli AG100A after 18 hrs in presence of polymyxin B nonapeptide by broth dilution method; assay type: functional
Klebsiella aerogenes [8] = experiment: Antibacterial activity against multidrug resistant Enterobacter aerogenes EA289 over-expressing AcrAB-TolC after 18 hrs in presence of polymyxin B nonapeptide by broth dilution method; assay type: functional; settings: EA289, 18 h; how it was run: as §2
Escherichia coli [9] = experiment: Antibacterial activity against wild type Escherichia coli AG100 after 18 hrs by broth dilution method; assay type: functional; settings: AG100, 18 h
How it was run: (§4)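 Broth microdilution MIC in MH broth with two-fold serial dilutions of compounds from DMSO solutions (final DMSO ≤ 0.5%). Inoculum was 2x10⁵ cfu per 200 µL, incubated 18 h at 37°C. MIC was the lowest concentration with no visible growth, given as the mean of at least three independent experiments, in µM. AG100A was grown with kanamycin (50 µg.mL^-1).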

Escherichia coli [10] = experiment: Antibacterial activity against AcrAB deficient Escherichia coli AG100A after 18 hrs by broth dilution method; assay type: functional; how it was run: as §4
[11] = Binding affinity to Zn2+ in Muller-Hinton broth at 50 uM by ESI-MS analysis
How it was run: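 Free ligand incubated in Mueller Hinton broth, the medium used for the antibacterial assays, then analysed by positive-ion ESI mass spectrometry for metal-bound species. […] Preformed Zn(II) and Cu(II) complexes were incubated in MH under the same conditions to check their stability.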

Klebsiella aerogenes [12] = experiment: Antibacterial activity against Enterobacter aerogenes EA298 TolC deficient after 18 hrs by broth dilution method; settings: EA298, 18 h
Klebsiella aerogenes [13] = experiment: Induction of membrane permeability in multidrug resistant Enterobacter aerogenes EA289 over-expressing AcrAB-TolC assessed as nitrocefin hydrolysis at 0.75 to 48 uM after 1 hr in presence of CCCP; assay type: functional
Klebsiella aerogenes [14] = experiment: Induction of membrane permeability in multidrug resistant Enterobacter aerogenes EA289 over-expressing AcrAB-TolC assessed as nitrocefin hydrolysis at 64 uM after 1 hr in presence of CCCP relative to control; assay type: functional; design: scale not given: the % may be the effect or the level left; how it was run: as §1
Klebsiella aerogenes [15] = experiment: Decrease in 1,2'-DiNaphtylAmine efflux in multidrug resistant Enterobacter aerogenes EA289 over-expressing AcrAB-TolC up to 32 uM after 18 hrs measured every 4 sec for 6 mins in presence of glucose by fluorescence assay; assay type: functional; how it was run: as §3
Klebsiella aerogenes [16] = experiment: Induction of membrane permeability in multidrug resistant Enterobacter aerogenes EA289 over-expressing AcrAB-TolC assessed as nitrocefin hydrolysis at 3 uM up to 20 mins in presence of CCCP relative to control; assay type: functional; how it was run: as §1
Klebsiella aerogenes [17] = experiment: Decrease in 1,2'-DiNaphtylAmine efflux in multidrug resistant Enterobacter aerogenes EA289 over-expressing AcrAB-TolC at 32 uM after 18 hrs measured every 4 sec for 6 mins in presence of glucose by fluorescence assay; assay type: functional; how it was run: as §3
Klebsiella aerogenes [18] = experiment: Decrease in 1,2'-DiNaphtylAmine efflux in multidrug resistant Enterobacter aerogenes EA289 over-expressing AcrAB-TolC up to 128 uM after 18 hrs measured every 4 sec for 6 mins in presence of glucose by fluorescence assay

Compound	MIC (Klebsiella aerogenes [2])	MIC (Klebsiella aerogenes [3])	Activity (Klebsiella aerogenes [4])	MIC (Escherichia coli [5])	MIC (Escherichia coli [7])	MIC (Klebsiella aerogenes [8])	MIC (Escherichia coli [9])	MIC (Escherichia coli [10])	MIC (Klebsiella aerogenes [12])	other results
NC[C@H]1O[C@H](O[C@H]2[C@H](OCCCCCCNC(=O)CCCC(=O)Nc3cccc(CN(Cc4ccccn4)Cc4ccccn4)n3)[C@@H](OCc3ccc4ccccc4c3)[C@H](N)C[C@@H]2N)[C@H](N)[C@@H](OCc2ccc3ccccc3c2)[C@@H]1OCc1ccc2ccccc2c1	2 µM	4 µM (≈ 4.97 µg/mL)	Dose-dependent effect	2 to 4 µM	2 µM	4 to 8 µM	2 to 4 µM (≈ 2.49 to 4.97 µg/mL)	2 µM (≈ 2.49 µg/mL)	2 to 8 µM (≈ 2.49 to 9.95 µg/mL)	Activity (Klebsiella aerogenes [1]): 90%; Activity (Klebsiella aerogenes [6]): Active; Activity [11]: Active
O=C(N[C@H](CO)[C@H](O)c1ccc([N+](=O)[O-])cc1)C(Cl)Cl [CHLORAMPHENICOL]		> 128 µM					8 µM (≈ 2.59 µg/mL)	1 µM (≈ 0.323 µg/mL)	32 µM (≈ 10.3 µg/mL)	
CC(C)C[C@@H]1NC(=O)[C@@H](Cc2ccccc2)NC(=O)[C@H](CCN)NC(=O)[C@@H](NC(=O)[C@H](CCN)NC(=O)[C@@H](N)[C@@H](C)O)CCNC(=O)[C@H]([C@@H](C)O)NC(=O)[C@H](CCN)NC(=O)[C@H](CCN)NC1=O (H-T[Dab][Dab][Dab][dF]L[Dab][Dab]T; lactam 3-C)										Activity (Klebsiella aerogenes [13]): inactive
NC[C@H]1O[C@H](O[C@H]2[C@H](OCCCCCCNC(=O)CCCCN(Cc3ccccn3)Cc3ccccn3)[C@@H](OCc3ccc4ccccc4c3)[C@H](N)C[C@@H]2N)[C@H](N)[C@@H](OCc2ccc3ccccc3c2)[C@@H]1OCc1ccc2ccccc2c1	4 to 8 µM	16 µM (≈ 18 µg/mL)	Dose-dependent effect	4 µM	2 to 4 µM	8 µM	8 to 16 µM (≈ 8.99 to 18 µg/mL)	8 to 16 µM (≈ 8.99 to 18 µg/mL)	8 µM (≈ 8.99 µg/mL)	Activity (Klebsiella aerogenes [6]): Active; Activity (Klebsiella aerogenes [14]): 60%
NC[C@H]1O[C@H](O[C@H]2[C@H](O)[C@@H](O)[C@H](N)C[C@@H]2N)[C@H](N)[C@@H](O)[C@@H]1O [NEAMINE]	> 128 µM	32 µM (≈ 10.3 µg/mL)		8 µM	128 µM	16 µM	16 to 32 µM (≈ 5.16 to 10.3 µg/mL)	128 µM (≈ 41.3 µg/mL)	> 128 µM	
N#CC(C#N)=NNc1cccc(Cl)c1										Activity (Klebsiella aerogenes [15]): Active
[N-]=[N+]=NCCCCCCO[C@@H]1[C@@H](OCc2ccc3ccccc3c2)[C@H](N)C[C@H](N)[C@H]1O[C@H]1O[C@H](CN)[C@@H](OCc2ccc3ccccc3c2)[C@H](OCc2ccc3ccccc3c2)[C@H]1N	32 µM	16 µM (≈ 13.9 µg/mL)		32 µM	16 µM	8 to 32 µM	32 µM (≈ 27.8 µg/mL)	32 µM (≈ 27.8 µg/mL)	16 µM (≈ 13.9 µg/mL)	
NCCCCCCO[C@@H]1[C@@H](OCc2ccc3ccccc3c2)[C@H](N)C[C@H](N)[C@H]1O[C@H]1O[C@H](CN)[C@@H](OCc2ccc3ccccc3c2)[C@H](OCc2ccc3ccccc3c2)[C@H]1N	4 to 8 µM	16 µM (≈ 13.5 µg/mL)	Dose-dependent effect	8 µM	4 µM	16 to 32 µM	8 µM (≈ 6.74 µg/mL)	8 µM (≈ 6.74 µg/mL)	4 µM (≈ 3.37 µg/mL)	
O=C(O)c1cn(C2CC2)c2cc(N3CCNCC3)c(F)cc2c1=O [CIPROFLOXACIN]		64 µM (≈ 21.2 µg/mL)					0.125 µM (≈ 0.0414 µg/mL)	0.03 µM (≈ 0.00994 µg/mL)	8 µM (≈ 2.65 µg/mL)	
POLYMYXIN B										Activity (Klebsiella aerogenes [16]): Active
CN1CCN(c2c(F)cc3c(=O)c(C(=O)O)cn(CCF)c3c2F)CC1 [FLEROXACIN]		> 128 µM					0.5 µM (≈ 0.185 µg/mL)	0.125 µM (≈ 0.0462 µg/mL)	16 µM (≈ 5.91 µg/mL)	
NC[C@H]1O[C@H](O[C@H]2[C@H](OCCCCCCNC(=O)CCCC(=O)Nc3cccc(CN(Cc4ccccc4)Cc4ccccc4)c3)[C@@H](OCc3ccc4ccccc4c3)[C@H](N)C[C@@H]2N)[C@H](N)[C@@H](OCc2ccc3ccccc3c2)[C@@H]1OCc1ccc2ccccc2c1	32 to 64 µM	128 µM (≈ 159 µg/mL)	Dose-dependent effect	32 to 64 µM	32 µM	128 µM	128 µM (≈ 159 µg/mL)	32 to 128 µM (≈ 39.7 to 159 µg/mL)	64 to 128 µM (≈ 79.4 to 159 µg/mL)	Activity (Klebsiella aerogenes [14]): 20%; Activity (Klebsiella aerogenes [17]): Active
N=C(N)NCCC[C@H](NC(=O)[C@@H](N)Cc1ccccc1)C(=O)Nc1ccc2ccccc2c1 (H-Phe-Arg-βNA)										Activity (Klebsiella aerogenes [18]): inactive
CC(C)(O/N=C(\C(=O)N[C@@H]1C(=O)N2C(C(=O)[O-])=C(C[n+]3ccccc3)CS[C@H]12)c1csc(N)n1)C(=O)O [CEFTAZIDIME]		> 128 µM					0.5 µM (≈ 0.273 µg/mL)	0.25 µM (≈ 0.137 µg/mL)	> 128 µM	
NC[C@H]1O[C@H](O[C@H]2[C@H](OCCCCCCNC(=O)CCCC(=O)N3CCCNCCNCCCNCC3)[C@@H](OCc3ccc4ccccc4c3)[C@H](N)C[C@@H]2N)[C@H](N)[C@@H](OCc2ccc3ccccc3c2)[C@@H]1OCc1ccc2ccccc2c1	2 µM	4 to 16 µM (≈ 4.55 to 18.2 µg/mL)	Dose-dependent effect	2 µM	1 to 2 µM	8 µM	4 µM (≈ 4.55 µg/mL)	2 µM (≈ 2.28 µg/mL)	2 to 4 µM (≈ 2.28 to 4.55 µg/mL)	Activity (Klebsiella aerogenes [6]): Active
